Source: PubChem
Compounds with a hit are over-represented: about 1.6% of the library has one in this group of screens.
TLR4 MyD88 comp – inhibitors of human TLR4-MyD88 binding; O00206+Q99836; HeLa CL3-4 TLR4/MyD88 BLA complementation, FRET ratio; inhibition, % at 8.4 µM; 200,000 compounds, 0.18% hits; in the data active = inhibition above about 25%;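 note: 0% = vehicle and 100% = reference inhibitor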
Lipid droplet – modulators of hepatic lipid droplet formation; inhibition, % at 6.5 µM; AML12 mouse hepatocytes, oleate lipid droplets, BODIPY imaging; 240,000 compounds, 0.4% hits;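 active = lipid droplet intensity inhibited by at least 50%, with more than 500 cells counted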
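Assay system: AML12 hepatocytes (mouse); Probe or stimulus: oleic acid at 100 µM to induce lipid droplet formation; Dosing: compound at 6.5 µM only; Schedule: compound with oleate, overnight; Detection: fluorescence imaging, 20x objective, two fields per well; Measure: % inhibition of lipid droplet signal.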
NOD2 RIPK2 PPI – blocks binding of human NOD2 to RIPK2; AID 624267; inhibition, % at 4.98 µM; O43353; 360,000 compounds, 0.38% hits; CHO BLA complementation NOD2-RIPK2, CCF4 ratio; in the data active = inhibition above about 21%;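 note: 0% = vehicle only and 100% = reference blocker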
SR-BI HDL uptake – mouse SR-BI HDL lipid transfer inhibition. AID 488896. ldlA[mSR-BI] CHO cells, DiI-HDL uptake fluorescence, 3 h. 320,000 compounds, 0.96% hits. inhibition, % at 12.5 µM. Q61009;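 active = mean replicate inhibition of at least 70% and a set share of replicates each scoring 70 or more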;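 note: 0% = median of neutral control wells and 100% = median of positive control wells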
Target sequence (Q61009 whole entry, looked up): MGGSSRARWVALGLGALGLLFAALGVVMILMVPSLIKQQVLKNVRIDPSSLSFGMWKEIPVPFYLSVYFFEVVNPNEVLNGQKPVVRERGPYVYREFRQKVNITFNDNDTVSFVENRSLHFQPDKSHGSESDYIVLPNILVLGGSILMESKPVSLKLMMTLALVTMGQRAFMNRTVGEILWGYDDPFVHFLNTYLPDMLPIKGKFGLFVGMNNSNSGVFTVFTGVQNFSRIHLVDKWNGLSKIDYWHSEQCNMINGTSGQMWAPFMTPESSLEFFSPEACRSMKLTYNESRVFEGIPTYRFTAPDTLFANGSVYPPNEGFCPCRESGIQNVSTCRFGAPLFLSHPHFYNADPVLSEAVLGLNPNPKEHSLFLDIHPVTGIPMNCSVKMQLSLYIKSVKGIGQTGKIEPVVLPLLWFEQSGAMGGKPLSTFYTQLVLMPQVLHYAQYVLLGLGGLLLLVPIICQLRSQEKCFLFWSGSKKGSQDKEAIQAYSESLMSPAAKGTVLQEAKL
TLR9-MyD88 block – inhibitors of human TLR9-MyD88 binding; Q9NR96+Q99836; CHO BLA complementation TLR9-MyD88, CCF4 FRET ratio; inhibition, % at 4.98 µM; 340,000 compounds, 0.21% hits; AID 504734;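 active = inhibition above the mean over all tested compounds plus 3 SD, cut at about 21% in these data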;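 note: 0% = DMSO only wells and 100% = clavulanate BLA inhibitor control wells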
SR-BI uptake up – activators of SR-BI mediated HDL lipid uptake; CHO ldlA[mSR-BI] cells, DiI-HDL uptake fluorescence, 3 h; 100 = double the neutral-control signal; AID 504775; activation, % at 12.5 µM; 320,000 compounds, 0.096% hits;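 active = mean replicate activation of at least 60% and every replicate at or above 60%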;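 note: 0% = median plate neutral-control signal and 100% = twice that signal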
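Assay system: LDL receptor-deficient CHO ldlA cells overexpressing murine SR-BI / Medium: BSA-supplemented, HEPES-buffered Ham's F12, pH 7.4 / Probe or stimulus: DiI-labelled HDL at 10 µg/mL final / Timing: compound with DiI-HDL co-incubation, 3 h at 37 °C / Technique: bottom-read cell fluorescence after medium removal, ex 550/em 595 nm / Measure: HDL uptake via cellular fluorescence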
NOD2-RIPK2 conf – NOD2-RIPK2 interaction inhibition confirmed. shares compounds with NOD2 RIPK2 PPI. 1,200 compounds, 70% hits. CHO cells, NOD2-RIPK2 BLA complementation, CCF4 FRET. inhibition, % at 4.98 µM. AID 624370;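 active = mean inhibition across replicates above a set limit taken from the earlier primary screen, cut at about 21% in these data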;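 note: 0% = DMSO-only wells and the high end = clavulanate BLA-blocked wells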
NOD2 BLA counter – NOD2-RIPK2 counterscreen BLA reporter activity; shares compounds with NOD2 RIPK2 PPI; CHO BLA reporter, CCF4 FRET ratio; inhibition, % at 4.98 µM; 1,200 compounds, 57% hits; AID 624371;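 active = mean inhibition above the low-control mean inhibition plus three low-control SD, cut at about 11% in these data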;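 note: 0% = DMSO only wells and 100% = clavulanate high control wells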
* marks the source's active call; other numbers are inactive results; · = no result given.

SMILES	TLR4 MyD88 comp	Lipid droplet	NOD2 RIPK2 PPI	SR-BI HDL uptake	TLR9-MyD88 block	SR-BI uptake up	NOD2-RIPK2 conf	NOD2 BLA counter
C[C@@H]1COc2cccc(N3CCN(C)CC3)c2S(=O)(=O)N1	·	·	-8.4	·	·	·	·	·
CC(=O)OC1C(O)C(C)OC(OC2C(OC(=O)C3CCC4C(C3)OC3(CC(OC(=O)/C=C/c5ccccc5)C(C)CO3)C43CO3)OC(C)C(O)C2OC(C)=O)C1O (stereo not given)	·	·	23.4*	-8.3	8.9	8.3	28.1*	-5.0
CC1=CC2OC3CC4OC(=O)C=CC=CC(=O)OCCC(C)C(O)C(=O)OCC2(CC1O)C4(C)C31CO1 (stereo not given)	·	·	29.3*	-22.9	-10.9	22.9	28.2*	-7.4
CCN(CC)c1ccc(/C=C/[N+](=O)[O-])cc1	20.4	-12.4	44.1*	4.4	19.7	-4.4	54.5*	28.1*
CCOP(=O)(CCP(=O)(OCC)OCC)OCC.C[CH2][Sn]([Cl])([Cl])[CH2]C	·	·	25.2*	3.0	-2.1	-3.0	51.4*	0.7
O=C(NCC1=C(c2ccc3ccccc3c2)C[C@@H]2CC[C@H]1N2Cc1ccco1)c1nccs1	·	·	-3.5	·	-2.9	·	·	·
CCOC(=O)[C@]12Cc3ccccc3[C@H]1N(C)C(=O)c1cc(OC)ccc12	·	·	-4.7	·	·	·	·	·
Cc1[nH]c2ccccc2c1CN1CCCCC1	·	·	-12.9	5.0	-2.3	-5.0	·	·
O=C1NCN(c2ccccc2)C12CCN(C(c1cc3ccccc3o1)c1nnnn1C1CCCCC1)CC2 (stereo not given)	·	·	1.2	·	·	·	·	·
O=C(CCN1CC1)OCCOC(=O)CCN1CC1	·	·	8.2	-18.8	-5.0	18.8	·	·
COc1cc(/C=C/[N+](=O)[O-])ccc1O	2.6	-15.5	42.0*	-80.8	9.9	80.8*	44.4*	-6.1
CCOC(=O)[C@]12Cc3cc(OC)ccc3[C@H]1N(C1CCCCC1)C(=O)c1cc(OC)ccc12	·	·	40.0*	·	·	·	25.6*	-3.8
CCOC(=O)[C@]12Cc3cc(C)ccc3[C@H]1N(C1CCCCC1)C(=O)c1cc(OC)ccc12	·	·	62.3*	·	·	·	73.3*	1.6
N#CC(=C(O)c1ccc(S(=O)(=O)N(CCCl)CCCl)cc1)c1nc2ccccc2[nH]1	·	·	-9.4	1.9	-13.6	-1.9	·	·
ClCCN(CCCl)c1ccc(C=Cc2ccncn2)cc1	·	·	62.8*	·	·	·	47.3*	60.1*
COc1ccc(CC2NCC(O)C2OC(C)=O)cc1 (stereo not given)	·	·	35.3*	-23.5	1.6	23.5	32.4*	-2.9
N#CC1=C(N)Oc2c(c(=O)sc3ccccc23)C1c1cccnc1 (stereo not given)	-4.3	18.8	21.8*	-15.9	0.4	15.9	0.5	-2.7
COc1cccc(C(c2nnnn2Cc2ccccc2)N2CCC3(CC2)C(=O)NCN3c2ccccc2)c1OC (stereo not given)	·	·	0.2	·	·	·	·	·
COc1ccc(CC(=O)N2CCN(C)CC2)cc1	11.0	·	1.9	-4.3	4.4	4.3	·	·
NC(=O)CS(=O)C(c1ccccc1)c1ccccc1 (stereo not given)	·	18.8	·	·	·	·	·	·
CC1=CC2OC3CC4OC(=O)C=CC=CC(C(C)O)OCC(O)C(C)CC(=O)OCC2(CC1O)C4(C)C31CO1 (stereo not given)	·	·	21.7*	-25.3	-3.0	25.3	21.4*	-0.4
Cc1cccc(C(O)(C(=O)O)c2ccccc2)c1 (stereo not given)	·	·	-6.9	-17.4	-17.4	17.4	·	·
COC(=O)C1=C(c2ccc(F)cc2OCc2ccccc2)C[C@@H]2CC[C@H]1N2C(=O)NCc1cccc(C(F)(F)F)c1	·	·	-4.5	35.3	-3.8	-35.3	·	·
CCOC(=O)[C@]12Cc3cc(C)ccc3[C@H]1N(CCC(=O)OC)C(=O)c1cc(OC)ccc12	·	·	-3.9	·	·	·	·	·
CC(=O)OC1(C)CC(C)C(=O)C(C(O)CC2CC(=O)NC(=O)C2)C1 (stereo not given)	·	·	28.5*	-28.0	-9.3	28.0	22.6*	-3.9
